The target of assay [1] is T1, Kappa-type opioid receptor (Homo sapiens, UniProt P41145). Briefly: Agonist activity at human kappa opioid receptor expressed in CHO cells by [35S]GTPgammaS binding assay relative to control. The class given is functional, cell-based. The gist of the method: (§1)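 [35S]GTPγS binding (0.080 nM final) on membranes from CHO cells stably expressing human δ (10 μg), μ (7.5 μg) or κ (15 μg) receptors. Twelve compound concentrations were tested in 50 mM Tris-HCl pH 7.4 with 3 mM MgCl2, 0.2 mM EGTA, 3 μM GDP and 100 mM NaCl, for 60 min at 30 °C. Nonspecific binding was set with 10 μM GTPγS. Samples were filtered and counted. Emax was taken relative to basal (0%). Values are mean ± S.E.M., ≥3 experiments in triplicate.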

The target in assay [2] is T2, Mu-type opioid receptor (Homo sapiens, UniProt P35372). Nature of the assay: Agonist activity at human mu opioid receptor expressed in CHO cells by [35S]GTPgammaS binding assay relative to control. It is filed as functional, cell-based. The gist of the method:
as §1

In assay [3] the target is T2, Mu-type opioid receptor. Briefly: Antagonist activity at human mu opioid receptor expressed in CHO cells assessed as inhibition of DAMGO-induced [35S]GTPgammaS binding relative to control. It is filed as functional, cell-based. The gist of the method:
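Human μ-receptor CHO membranes (7.5 μg) were incubated with twelve compound concentrations plus 200 nM DAMGO and 0.080 nM [35S]GTPγS. Nonspecific binding was set with 10 μM GTPγS. Read by filtration and scintillation counting.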

Assay [4] has as its target T3, Delta-type opioid receptor (Homo sapiens, UniProt P41143). Nature of the assay: Antagonist activity at human delta opioid receptor expressed in CHO cells assessed as inhibition of […]-induced [35S]GTPgammaS binding relative to control. It is filed as functional, cell-based.
Assay [5] has as its target T1, Kappa-type opioid receptor. Briefly: Antagonist activity at human kappa opioid receptor expressed in CHO cells assessed as inhibition of […]-induced [35S]GTPgammaS binding relative to control. It is filed as functional, cell-based.
For assay [6], the species on record is Homo sapiens. Briefly: Selectivity ratio of Ki for human kappa opioid receptor to Ki for human mu opioid receptor.
The species named for assay [7] is Homo sapiens. Briefly: Selectivity ratio of Ki for human kappa opioid receptor to Ki for human delta opioid receptor.
Assay [8] has as its target T3, Delta-type opioid receptor. Briefly: Agonist activity at human delta opioid receptor expressed in CHO cells by [35S]GTPgammaS binding assay relative to control. The class given is functional, cell-based. The gist of the method:
as §1

In assay [9] the target is T1, Kappa-type opioid receptor. Nature of the assay: Displacement of [3H]U69593 from human kappa opioid receptor expressed in CHO cells after 60 mins by scintillation counting. The class given is cell-based.
For assay [10], the target named is T3, Delta-type opioid receptor. Briefly: Antagonist activity at human delta opioid receptor expressed in CHO cells assessed as inhibition of […]-induced [35S]GTPgammaS binding. It is filed as functional, cell-based.
The target in assay [11] is T3, Delta-type opioid receptor. Nature of the assay: Displacement of [3H]naltrindole from human delta opioid receptor expressed in CHO cells after 3 hrs by scintillation counting. It is filed as cell-based.
The target of assay [12] is T2, Mu-type opioid receptor. Nature of the assay: Displacement of [3H]DAMGO from human mu opioid receptor expressed in CHO cells after 60 mins by scintillation counting. It is filed as cell-based.
The species entered for assay [13] is Homo sapiens. Briefly: Selectivity ratio of Ki for human mu opioid receptor to Ki for human delta opioid receptor.
The target in assay [14] is T2, Mu-type opioid receptor. Nature of the assay: Antagonist activity at human mu opioid receptor expressed in CHO cells assessed as inhibition of DAMGO-induced [35S]GTPgammaS binding. It is filed as functional, cell-based.
For assay [15], the target named is T1, Kappa-type opioid receptor. Nature of the assay: Antagonist activity at human kappa opioid receptor expressed in CHO cells assessed as inhibition of […]-induced [35S]GTPgammaS binding. It is filed as functional, cell-based.

Each structure is given as a SMILES string. The source made the active and inactive calls. The rule behind the calls is not given here.

T3 sequence (P41143 whole entry): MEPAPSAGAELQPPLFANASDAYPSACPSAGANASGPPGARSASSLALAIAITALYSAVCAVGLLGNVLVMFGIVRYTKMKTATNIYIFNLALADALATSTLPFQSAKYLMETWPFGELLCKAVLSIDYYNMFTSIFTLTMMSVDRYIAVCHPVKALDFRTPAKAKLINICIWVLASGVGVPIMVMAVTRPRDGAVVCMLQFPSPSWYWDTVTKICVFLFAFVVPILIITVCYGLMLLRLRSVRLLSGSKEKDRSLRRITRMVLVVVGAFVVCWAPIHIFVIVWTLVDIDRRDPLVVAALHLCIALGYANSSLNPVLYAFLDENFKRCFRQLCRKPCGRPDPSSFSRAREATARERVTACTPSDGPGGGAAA
T2 sequence (P35372 whole entry): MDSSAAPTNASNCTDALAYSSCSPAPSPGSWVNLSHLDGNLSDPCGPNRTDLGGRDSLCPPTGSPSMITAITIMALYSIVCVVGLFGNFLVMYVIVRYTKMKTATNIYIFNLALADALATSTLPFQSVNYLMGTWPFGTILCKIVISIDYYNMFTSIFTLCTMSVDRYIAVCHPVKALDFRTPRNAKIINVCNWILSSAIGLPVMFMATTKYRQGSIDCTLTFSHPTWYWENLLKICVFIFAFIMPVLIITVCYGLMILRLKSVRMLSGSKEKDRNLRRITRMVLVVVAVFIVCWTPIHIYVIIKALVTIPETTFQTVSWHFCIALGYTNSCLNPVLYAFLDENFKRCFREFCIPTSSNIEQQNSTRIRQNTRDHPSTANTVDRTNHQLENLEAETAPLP
T1 sequence (P41145 whole entry): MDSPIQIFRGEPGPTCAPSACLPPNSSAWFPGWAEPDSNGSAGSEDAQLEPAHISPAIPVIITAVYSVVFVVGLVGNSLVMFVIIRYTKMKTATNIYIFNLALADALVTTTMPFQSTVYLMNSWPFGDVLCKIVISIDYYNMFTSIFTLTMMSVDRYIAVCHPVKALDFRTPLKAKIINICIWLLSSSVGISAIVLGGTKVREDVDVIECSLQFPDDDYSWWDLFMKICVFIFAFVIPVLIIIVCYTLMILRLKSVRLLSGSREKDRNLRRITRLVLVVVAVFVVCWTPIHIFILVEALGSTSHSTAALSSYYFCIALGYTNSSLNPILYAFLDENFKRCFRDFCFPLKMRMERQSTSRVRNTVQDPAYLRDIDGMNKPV

With `Cc1cc(O)cc(C)c1C[C@@H](C(=O)N1Cc2ccccc2C[C@H]1C(=O)NCCC(=O)OC1=C2O[C@H]3[C@@H](O)C=C[C@H]4[C@H]5CC(C=C1)C2[C@]43CCN5C)N(C)C` (stereo partly drawn), the figures for the Emax in assay [1] and in [2] were 41% and 14%, respectively. For the same compound, the figures for the Imax in [3] and in assay [4] were 69% and 120%, respectively. The Imax result in [5] is “inactive”.

For the compound `Cc1cc(O)cc(C)c1C[C@@H](C(=O)N1Cc2ccccc2C[C@H]1C(=O)O)N(C)C`, the Ratio Ki in assay [6] was more than 4.3; in assay [7], more than 3740.

Consider `Cc1cc(O)cc(C)c1C[C@@H](C(=O)N1Cc2ccccc2C[C@H]1C(=O)NCCC(=O)O)N(C)C`, for which the Ratio Ki in assay [6] is more than 2.2.

As to `Cc1cc(O)cc(C)c1C[C@@H](C(=O)N1Cc2ccccc2C[C@H]1C(=O)OC1=C2O[C@H]3[C@@H](O)C=C[C@H]4[C@H]5CC(C=C1)C2[C@]43CCN5C)N(C)C` (stereo partly drawn), the Emax in [8] is -4.9%; in assay [1], 2.6%; in [2] it was 0.43%. The Ki in assay [9] was 12 nM; in assay [11], 1.6 nM; in assay [12] it was 1.1 nM. For the same compound, the IC50 in assay [10] was found to be 1.7 nM; in assay [14], 13 nM; in assay [15], 3100 nM. Besides, the Ratio Ki in assay [13] was found to be 1.5; in [6] it was 11; in assay [7], 7.5. Further, the Imax in [3] is 97%; in [4], 120%; in assay [5], 99%.

For the origin of these results see ChEMBL document CHEMBL1667791, “Opioid bifunctional ligands from morphine and the opioid pharmacophore Dmt-Tic” (Eur J Med Chem, 2011).
